Experimental findings from ChEMBL document CHEMBL1134307, “trans-4-[4-(Methoxyphenyl)cyclohexyl]-1-arylpiperazines: a new class of potent and selective 5-HT(1A) receptor ligands as conformationally constrained analogues of 4-[3-(5-methoxy-1,2,3,4-tetrahydronaphthalen-1-yl)propyl]-1-arylpiperazines” (J Med Chem, 2001) are described below.

Experiment [1] addresses T1, 5-hydroxytryptamine receptor 1A (Rattus norvegicus, UniProt P19327).
T1 sequence (P19327 whole entry): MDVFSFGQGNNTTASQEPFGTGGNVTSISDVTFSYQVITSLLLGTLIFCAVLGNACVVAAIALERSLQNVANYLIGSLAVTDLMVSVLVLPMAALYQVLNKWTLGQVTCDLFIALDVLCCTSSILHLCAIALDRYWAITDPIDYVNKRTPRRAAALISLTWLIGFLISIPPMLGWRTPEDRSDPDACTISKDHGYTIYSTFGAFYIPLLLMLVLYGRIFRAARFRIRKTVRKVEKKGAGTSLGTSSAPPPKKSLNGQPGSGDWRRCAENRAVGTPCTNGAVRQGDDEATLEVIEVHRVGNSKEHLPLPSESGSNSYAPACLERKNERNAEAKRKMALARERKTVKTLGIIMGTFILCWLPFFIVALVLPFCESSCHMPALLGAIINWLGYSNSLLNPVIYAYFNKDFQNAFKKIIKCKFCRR
The experiment can be described thus: Binding was determined on 5-hydroxytryptamine 1A receptor in rat hippocampal membranes. The class given is cell membranes, Hippocampus. In a few lines: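 Hippocampus from male Wistar Hannover rats, homogenized in 50 mM Tris pH 7.6, washed, and preincubated 10 min at 37 °C. Ki given as mean ± SEM.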

In experiment [2] the target is T2, Adrenergic receptor alpha-1 (Rattus norvegicus, UniProt P15823+P23944+P43140).
T2 sequence (P15823 whole entry): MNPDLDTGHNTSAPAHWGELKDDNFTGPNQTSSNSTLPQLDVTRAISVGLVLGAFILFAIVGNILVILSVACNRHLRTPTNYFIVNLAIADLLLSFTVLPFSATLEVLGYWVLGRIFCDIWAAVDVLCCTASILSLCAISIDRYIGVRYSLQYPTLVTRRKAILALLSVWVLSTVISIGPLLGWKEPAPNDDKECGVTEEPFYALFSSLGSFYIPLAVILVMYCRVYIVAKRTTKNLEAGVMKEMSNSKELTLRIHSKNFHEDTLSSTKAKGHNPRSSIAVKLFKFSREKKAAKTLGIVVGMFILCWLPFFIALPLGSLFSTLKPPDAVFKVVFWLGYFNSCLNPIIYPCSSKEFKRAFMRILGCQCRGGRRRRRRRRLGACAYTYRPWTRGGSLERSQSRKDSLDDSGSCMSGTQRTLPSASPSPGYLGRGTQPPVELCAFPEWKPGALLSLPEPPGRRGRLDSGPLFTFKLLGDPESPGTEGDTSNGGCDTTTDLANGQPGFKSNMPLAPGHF
T2 sequence (P23944 whole entry): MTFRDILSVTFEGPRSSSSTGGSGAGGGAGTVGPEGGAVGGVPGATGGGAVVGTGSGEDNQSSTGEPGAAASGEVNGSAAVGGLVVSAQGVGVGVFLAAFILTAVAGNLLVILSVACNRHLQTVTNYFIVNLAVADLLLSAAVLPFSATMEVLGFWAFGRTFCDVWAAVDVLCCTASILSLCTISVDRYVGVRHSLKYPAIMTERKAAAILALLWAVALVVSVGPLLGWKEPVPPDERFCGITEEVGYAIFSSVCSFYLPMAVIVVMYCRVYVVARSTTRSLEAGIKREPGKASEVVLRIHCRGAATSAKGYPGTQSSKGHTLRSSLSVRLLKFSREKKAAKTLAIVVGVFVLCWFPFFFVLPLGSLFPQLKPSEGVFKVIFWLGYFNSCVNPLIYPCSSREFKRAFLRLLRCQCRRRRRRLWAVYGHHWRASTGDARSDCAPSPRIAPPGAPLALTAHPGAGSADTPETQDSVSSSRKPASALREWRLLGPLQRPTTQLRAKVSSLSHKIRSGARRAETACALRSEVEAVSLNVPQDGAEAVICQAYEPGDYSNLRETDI
T2 sequence (P43140 whole entry): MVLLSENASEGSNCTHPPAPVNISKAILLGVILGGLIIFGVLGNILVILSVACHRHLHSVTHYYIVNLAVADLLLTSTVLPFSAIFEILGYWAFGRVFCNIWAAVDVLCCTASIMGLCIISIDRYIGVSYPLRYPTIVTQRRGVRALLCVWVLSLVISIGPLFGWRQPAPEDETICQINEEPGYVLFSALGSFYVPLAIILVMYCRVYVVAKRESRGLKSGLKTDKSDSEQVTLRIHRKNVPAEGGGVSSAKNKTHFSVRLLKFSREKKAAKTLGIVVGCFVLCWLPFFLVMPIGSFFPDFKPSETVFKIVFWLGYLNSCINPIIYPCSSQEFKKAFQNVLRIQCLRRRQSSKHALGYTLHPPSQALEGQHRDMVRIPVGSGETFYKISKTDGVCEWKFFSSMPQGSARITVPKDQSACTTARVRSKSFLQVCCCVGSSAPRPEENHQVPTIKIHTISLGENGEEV
As to the kind of experiment: Binding affinity towards alpha-1 adrenergic receptor in rat cortical membranes. The class given is cell membranes.

For experiment [3], the target named is T3, Alpha-1D adrenergic receptor (Homo sapiens, UniProt P25100).
T3 sequence (P25100 whole entry): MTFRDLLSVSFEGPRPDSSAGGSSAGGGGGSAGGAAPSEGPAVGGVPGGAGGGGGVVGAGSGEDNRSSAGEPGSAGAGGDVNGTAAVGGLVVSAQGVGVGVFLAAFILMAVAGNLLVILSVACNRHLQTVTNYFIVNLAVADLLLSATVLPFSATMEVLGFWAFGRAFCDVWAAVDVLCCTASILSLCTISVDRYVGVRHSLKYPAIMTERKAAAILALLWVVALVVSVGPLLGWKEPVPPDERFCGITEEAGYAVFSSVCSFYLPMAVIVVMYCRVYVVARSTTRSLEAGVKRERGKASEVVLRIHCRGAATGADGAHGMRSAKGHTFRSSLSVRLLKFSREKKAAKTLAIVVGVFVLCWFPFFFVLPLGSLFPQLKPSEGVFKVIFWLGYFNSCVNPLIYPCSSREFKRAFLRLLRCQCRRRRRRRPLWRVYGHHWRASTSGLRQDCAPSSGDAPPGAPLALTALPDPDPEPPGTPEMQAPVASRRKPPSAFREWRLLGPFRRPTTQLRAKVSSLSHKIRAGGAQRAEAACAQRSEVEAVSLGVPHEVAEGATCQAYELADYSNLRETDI
As to the kind of experiment: Binding affinity towarda alpha-1D adrenergic receptor. The method in brief: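 Membranes from CHO cells stably expressing each human α1-adrenoceptor subtype, incubated in 50 mM Tris pH 7.4 with 0.2 nM [3H]prazosin and competing drugs (1 pM–10 µM), 30 min at 25 °C. Nonspecific binding with 10 µM phentolamine. Stopped with ice-cold Tris and filtration through 0.2% PEI-pretreated filters.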

The target in another experiment is D(2) dopamine receptor (Rattus norvegicus, UniProt P61169). As to the kind of experiment: Binding affinity towards dopamine receptor D2 in rat striatal membranes. The experiment is classed as cell membranes, Striatum, Membrane.

Some results are limits rather than exact numbers.

Chain of D(2) dopamine receptor (P61169 whole entry): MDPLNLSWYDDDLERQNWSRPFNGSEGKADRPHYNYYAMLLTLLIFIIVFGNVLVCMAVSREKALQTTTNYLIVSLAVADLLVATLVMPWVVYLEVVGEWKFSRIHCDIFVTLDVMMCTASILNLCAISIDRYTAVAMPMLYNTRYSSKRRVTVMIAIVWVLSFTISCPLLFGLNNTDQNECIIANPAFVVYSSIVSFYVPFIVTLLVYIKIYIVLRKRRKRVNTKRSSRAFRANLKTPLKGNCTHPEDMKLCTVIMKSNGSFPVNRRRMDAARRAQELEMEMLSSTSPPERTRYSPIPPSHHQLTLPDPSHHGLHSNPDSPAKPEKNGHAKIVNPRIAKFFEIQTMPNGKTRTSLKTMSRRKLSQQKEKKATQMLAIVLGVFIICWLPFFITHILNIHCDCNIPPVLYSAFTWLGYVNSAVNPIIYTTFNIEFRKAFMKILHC

With `COc1cccc2c1CCCC2CCCN1CCN(c2ccccn2)CC1` (stereo not drawn), the Ki (commonly the dissociation constant of the complex between target and ligand, obtained from inhibition or displacement) in experiment [1] was 0.48 nM; in experiment [2], 55 nM; in experiment [3], 5.95 nM; at D(2) dopamine receptor, 117 nM.
For `COc1cccc(C2CCC(N3CCN(c4ccccc4OC)CC3)CC2)c1` (stereo in doubt; trans) the same measures were 0.02 nM, 312 nM, 4.49 nM and 60 nM.
Take `COc1cccc(C2CCC(N3CCN(c4ccccn4)CC3)CC2)c1` (trans isomer): the inhibitory constant (Ki) in experiment [1] came out at 0.028 nM; in experiment [2], 767 nM; in experiment [3], 118 nM; at D(2) dopamine receptor it was 2190 nM.
For the compound `COc1cccc2c(CCCN3CCN(c4ccccn4)CC3)cccc12`, the inhibition constant (Ki) turned out to be 0.38 nM in experiment [1], 833 nM in experiment [2], 12.6 nM in experiment [3] and 450 nM at D(2) dopamine receptor.
With `COc1cccc2c1CCCC2CCCNCCOc1ccccn1` (stereo not drawn), the inhibitory constant (Ki) was 0.54 nM in experiment [1], 83 nM in experiment [2], 12.7 nM in experiment [3] and over 850 nM at D(2) dopamine receptor.
As for `COc1cccc2c(CCCNCCOc3ccccn3)cccc12`, the inhibition constant Ki in experiment [1] was found to be 0.19 nM; in experiment [2], 1300 nM; in experiment [3], 83.2 nM; at D(2) dopamine receptor, 378 nM.
Take `COc1cccc(C2CCC(NCCOc3ccccn3)CC2)c1` (stereo in doubt): the Ki in experiment [1] is 17 nM; in experiment [2] it was over 850 nM; in experiment [3], 142 nM; at D(2) dopamine receptor, 586 nM.
